# Screening data as filed in PubChem BioAssay.
# An excerpt weighted towards active compounds, which were near 2.6% of everything screened.
# SR-BI DiI inh = mouse SR-BI HDL lipid transfer inhibition. ldlA[mSR-BI] CHO cells, DiI-HDL uptake fluorescence, 3 h. actives 0.96% (n = 320,000). inhibition, % at 12.5 µM. Q61009;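 active means mean replicate inhibition of at least 70% and a set share of replicates each scoring 70 or more; inconclusive means meets just one of the two criteria; inactive means fails both criteria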
# Target sequence (Q61009 whole entry, looked up): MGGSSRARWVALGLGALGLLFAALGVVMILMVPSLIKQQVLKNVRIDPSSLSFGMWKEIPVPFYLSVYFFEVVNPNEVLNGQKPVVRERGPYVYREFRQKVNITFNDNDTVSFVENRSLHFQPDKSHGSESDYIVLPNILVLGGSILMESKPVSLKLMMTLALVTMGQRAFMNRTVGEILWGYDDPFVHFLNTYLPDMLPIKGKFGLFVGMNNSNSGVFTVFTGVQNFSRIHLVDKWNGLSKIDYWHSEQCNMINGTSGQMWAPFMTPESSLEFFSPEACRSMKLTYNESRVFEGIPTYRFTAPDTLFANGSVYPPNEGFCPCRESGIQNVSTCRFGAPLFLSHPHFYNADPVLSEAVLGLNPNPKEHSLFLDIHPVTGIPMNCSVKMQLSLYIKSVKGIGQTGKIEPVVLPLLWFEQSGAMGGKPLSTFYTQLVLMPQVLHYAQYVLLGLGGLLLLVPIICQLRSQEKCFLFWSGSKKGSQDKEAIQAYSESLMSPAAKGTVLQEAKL
# dFosB activator = mouse delta FosB homodimer activation | purified delta FosB, TAMRA-CDK5 oligo fluorescence polarization; percent of positive-control signal above neutral wells | P13346 | activation, % at 25 µM | AID 493131 | actives 0.99% (n = 340,000);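 active means mean activation above about 17%, with every replicate also reaching it, limit read from the data, passing the limit was not always enough; inconclusive means only one of the two conditions met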
# XiGFP reactiv = reactivates the inactive X chromosome in mouse fibroblasts. activation, % at 7.58 µM. XiGFP mouse fibroblasts, % GFP-positive cells imaging, 3 d; cells co-treated with 5-aza-dC sensitizer; scaled so ellipticine positive control = 100%. AID 743238. actives 0.055% (n = 360,000);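 active means mean normalized replicate activation at least 10% and every replicate at or above 10%; inconclusive means only one of the two criteria met; inactive means mean below 10% and not all replicates reach 10%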
#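 Assay system: SV40-immortalized XiGFP fibroblast cells, line 68-5-11; buffer or medium: DMEM plus 5-aza-dC sensitizer; compound: one concentration, pinned; timing: compounds 3 days, fix/stain 15 min at room temperature; benchmarks: positive control ellipticine, 6 µM final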
# Ecoli rRNA inh = selective bacterial rRNA inhibition in E. coli | GFP signal change (wild-type ribosome), % (no concentration beside the values) | E. coli WT GFP vs humanized-ribosome RFP mutants, fluorescence, 24 h; active compounds read low; DMSO median 0, no signal -100 | actives 1.6% (n = 350,000);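 active means significant combined selectivity score with lowered wild-type GFP, culture density cut under 30%, mutant RFP and density less affected; inactive means any of these conditions unmet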
# PvdQ acylase = blocks Pseudomonas aeruginosa PvdQ acylase activity; purified PvdQ acylase, fluorescence plate reader; inhibition, % at 10 µM; actives 0.063% (n = 340,000); AID 488965; in the data active means inhibition above about 30%, passing the limit was not always enough; inconclusive means no clear call, values can overlap the other calls
# SR-BI DiI-HDL act = enhances SR-BI lipid uptake from DiI-HDL. actives 0.096% (n = 320,000). activation, % at 12.5 µM. CHO ldlA[mSR-BI] cells, DiI-HDL uptake fluorescence, 3 h; 100 = double the neutral-control signal;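 active means mean replicate activation of at least 60% and every replicate at or above 60%; inconclusive means mean or all-replicate condition met, but not both; inactive means mean below 60% and not all replicates reaching 60%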
#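 Test system: SR-BI-overexpressing, LDLR-lacking CHO cells. Measured by: DiI fluorescence, bottom read. Medium: Ham's F12 with 0.5% BSA, HEPES 25 mM, pH 7.4. Timing: 3 h uptake period with compound, 37 °C.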
# DiI quench = DiI fluorescence quenching in cell-free counter-screen; actives 20% (n = 470); cell-free DiI-HDL fluorescence quenching, 30 min; shares compounds with SR-BI DiI inh; AID 540326; AC50, µM (doses to about 35 µM);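 active means quenching, a falling signal, with AC50 below a set limit tied to the top valid dose, actives reach about 32 µM in these data; inconclusive means no clear call, values can overlap the other calls; inactive means rising signal, and the rest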
# A number is an active result; n = inactive; u = inconclusive; x = no result given.
SMILES,SR-BI DiI inh,dFosB activator,XiGFP reactiv,Ecoli rRNA inh,PvdQ acylase,SR-BI DiI-HDL act,DiI quench
O=C(C[C@@H]1C/C=C\C[C@H](NC(=O)OCC2c3ccccc3-c3ccccc32)C(=O)O[C@H](c2ccccc2)CNC1=O)NCCO,n,n,n,n,n,n,n
CCOc1ccccc1NC(=O)C(CC(C)C)NC(=O)C1CCC(C)CC1 (stereo not given),80,n,x,x,n,n,n
C=CCN(C(=O)COC(=O)c1cc[n+]([O-])cc1)c1nc(-c2ccccc2)cs1,n,n,n,n,n,n,x
CCOc1ccccc1NC(=O)N1C2CCCC1CC(NC(=O)C1CC1)C2 (stereo not given),n,n,x,x,n,n,n
O=C1NCCOC(=O)[C@H](Cc2ccc(F)cc2)C/C=C\C[C@@H]1CC(=O)N(CCO)Cc1ccccc1,n,n,n,n,n,n,n
Cc1nnc(SCC(=O)NCC(=O)Nc2ccc(F)c(F)c2F)n1Cc1ccccc1,n,n,n,n,n,n,x
CCOc1ccc(N(CC(=O)Nc2ccccc2OCC)S(=O)(=O)c2c(C)noc2C)cc1,n,n,n,n,n,n,x
CCOC(=O)C1CCCN(C(=O)c2ccc3ncsc3c2)C1 (stereo not given),n,n,n,n,n,n,x
CC1CCc2sc(C(=O)NC3CCN(Cc4ccccc4)CC3)cc2C1 (stereo not given),n,n,n,x,n,n,x
COc1ccc(OC)c(Nc2ccc(Nc3cc(OC)ccc3OC)nn2)c1,86,n,n,x,n,n,5.1µM
CC(=O)c1ccc(S(=O)(=O)N2CCN(CC(=O)Nc3ccnn3C3CCCC3)CC2)cc1,n,n,n,n,n,n,x
CCN(CC)C(=O)Cn1cc(S(=O)(=O)CC(=O)NCCc2ccc(OC)c(OC)c2)c2ccccc21,x,n,n,n,n,x,x
CCCNC(=O)CCNC(=O)c1ccc(C(C)(C)C)cc1,n,n,x,x,n,n,x
O=C(N[C@@H]1C/C=C\C[C@@H](CC(=O)N(CCO)Cc2ccccc2)C(=O)NCCOC1=O)OCC1c2ccccc2-c2ccccc21,78,n,x,x,n,n,n
Cc1nc2c(cnn2-c2ccccc2Cl)c(=O)n1-c1ccc(N2CCC(C)CC2)cc1,72,n,x,x,n,n,n
C[C@@H]1CN([C@@H](C)CO)C(=O)c2c(c3ccccc3n2C)-c2ccccc2CO[C@H]1CN(C)C(=O)Nc1cccc(F)c1,x,x,n,n,x,x,x
COc1ccccc1N1CCN(C2=NS(=O)(=O)c3ccccc32)CC1,n,n,x,x,n,n,x
CCC(C(=O)NC1CCCCCC1)n1nc(C)n2c(cc3occc32)c1=O (stereo not given),n,n,n,n,n,n,x
O=C(Nc1ccc(-c2nc3ccccc3o2)cc1)c1cc(-n2cnnc2)ccc1Cl,u,n,x,x,n,n,n
C[C@@H]1COC(=O)[C@H](NC(=O)OCC2c3ccccc3-c3ccccc32)C/C=C\C[C@@H](CC(=O)N[C@@H](CO)Cc2ccccc2)C(=O)N1,84,n,n,n,n,n,n
Nc1nc(NCc2ccco2)nc(Nc2ccccc2)c1[N+](=O)[O-],n,n,n,x,n,n,x
COC(=O)[C@]1(CC(C)C)N[C@H](c2ccc(-c3cccc(Cl)c3)cc2)[C@@H]2C(=O)N(C)C(=O)[C@@H]21,74,n,n,n,n,n,n
COc1ccc(-c2nnc(SCC(=O)Nc3ncc(C(F)(F)F)cc3Cl)n2CC(C)C)cc1,n,n,n,x,n,n,n
O=C(/C=C/c1ccc(S(=O)(=O)N2CCOCC2)cc1)N1CCCCC1,n,n,n,n,n,n,x
CC(=O)Nc1nc(-c2ccccc2)nc(-c2ccccc2OC(C)=O)n1,u,n,x,n,n,n,n
